KDM4C inh = inhibitors of human demethylase GASC-1 KDM4C; Q9H3R0; GST-KDM4C 2-372, H3K9me3 peptide, LANCE TR-FRET; inhibition, % at 12.5 µM; 96,000 compounds, 0.15% hits;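 active means mean replicate inhibition above about 25%, with at least 55% of replicates also reaching it, limit read from the data, passing the limit was not always enough; inconclusive means only one of those two conditions met; inactive means neither condition met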
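System: N-terminal GST-fused human GASC-1 (KDM4C) fragment, residues 2-372; amount: enzyme final amount 10 nM; incubation: reaction 30 min RT, detection step 1 h RT; medium: HEPES buffer, pH 7.5, plus ascorbate; technique: LANCE TR-FRET, Eu antibody, ULight-streptavidin, EDTA, ex 340 nm, em 618/671 nm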
Pf Dd2 growth = inhibitors of Plasmodium falciparum Dd2 growth. 94,000 compounds, 2.3% hits. activity change, % at 10 µM. P. falciparum Dd2 growth, SYBR Green, 72 h; hits give low values; in the data active means activity change below about -80%; inconclusive means no clear call, values can overlap the other calls
IDH1 mut inh = inhibitors of human IDH1 R132H | 70,000 compounds, 0.18% hits | IDH1 R132H reductase, diaphorase/resazurin fluorescence, 60 min | O75874 | inhibition, % at 10 µM | AID 624101; in the data active means inhibition above about 34%; inconclusive means no clear call, values can overlap the other calls; inactive means below about 11%
Target sequence (O75874 whole entry R132H): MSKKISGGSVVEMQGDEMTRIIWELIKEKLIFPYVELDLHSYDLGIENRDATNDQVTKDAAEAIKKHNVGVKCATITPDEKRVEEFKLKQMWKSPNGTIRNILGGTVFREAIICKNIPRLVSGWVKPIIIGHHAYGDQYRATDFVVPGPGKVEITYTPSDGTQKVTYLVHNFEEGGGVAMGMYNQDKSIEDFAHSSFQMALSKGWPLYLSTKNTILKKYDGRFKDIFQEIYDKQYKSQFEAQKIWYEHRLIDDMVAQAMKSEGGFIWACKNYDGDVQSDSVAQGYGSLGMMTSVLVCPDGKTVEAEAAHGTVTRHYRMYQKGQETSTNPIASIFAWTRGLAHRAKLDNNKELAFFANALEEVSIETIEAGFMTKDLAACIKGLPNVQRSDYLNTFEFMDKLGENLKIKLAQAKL
T cruzi growth-1 = inhibitors of T. cruzi proliferation; inhibition, % at 8.34 µM; 77,000 compounds, 5.9% hits; AID 624255; T. cruzi beta-gal in NIH3T3, GalScreen luminescence, 90 h;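 active means mean inhibition above about 93%, with at least 55% of replicates each passing it, limit read from the data, passing the limit was not always enough; inconclusive means only one of those two conditions holds; inactive means neither condition holds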
T cruzi growth-2 = inhibitors of T. cruzi proliferation; inhibition, % at 8.35 µM; 5,600 compounds, 72% hits; T. cruzi beta-gal in NIH3T3, GalScreen luminescence, 90 h; shares compounds with T cruzi growth-1; AID 651739;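 active means mean replicate inhibition above about 95% and at least 55% of replicates individually reaching it, limit read from the data; inconclusive means only one of the two criteria is met; inactive means neither criterion is met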
T cruzi growth-3 = Trypanosoma cruzi proliferation inhibition. shares compounds with T cruzi growth-1. T. cruzi beta-gal in NIH3T3, GalScreen luminescence, 90 h. inhibition, % at 2.09 µM. 5,600 compounds, 21% hits;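 active means mean inhibition above about 95%, with at least 55% of replicates also reaching it, limit read from the data; inconclusive means meets just one of the two conditions; inactive means meets neither condition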
NIH3T3 tox = NIH/3T3 (mouse) viability loss; shares compounds with T cruzi growth-1; NIH/3T3 viability, CellTiter-Glo ATP luminescence, 90 h; cytotoxicity (signal decrease), % at 8.35 µM; 5,600 compounds, 14% hits;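 active means mean signal decrease across replicates above about 35% based on untreated-well scatter, with enough replicates individually passing, limit read from the data; inconclusive means no rule stated though some were filed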
3T3 cytotox 2 = NIH/3T3 (mouse) viability loss; NIH/3T3 viability, CellTiter-Glo ATP luminescence, 90 h; 5,600 compounds, 56% hits; shares compounds with T cruzi growth-1; inhibition, % at 24.9 µM;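 active means mean loss of cell viability signal at or above a set limit, and enough replicates individually reaching it; inconclusive means meets only the mean limit or only the replicate share; inactive means meets neither condition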
Large screens that a line does not name were inactive (follow-up assays come after a bar, where shown). This is a sample that favours compounds with a hit; in the whole collection about 5.9% have one here.

CC(C)C(NC=O)C(=O)OCC(O)C(O)C(O)C(O)COC(=O)C(NC=O)C(C)C (stereo unspecified)	none (no result: KDM4C inh, Pf Dd2 growth, T cruzi growth-1)
C[C@@H]1CCCCO[C@@H](CN(C)Cc2ccc(C(F)(F)F)cc2)[C@@H](C)CN([C@H](C)CO)C(=O)c2cc(NS(=O)(=O)c3cccs3)ccc2O1	none (no result: IDH1 mut inh)
Cc1noc(C)c1S(=O)(=O)N(C)C[C@H]1OCCCC[C@@H](C)Oc2ccc(NC(=O)Nc3cccc4ccccc34)cc2C(=O)N([C@@H](C)CO)C[C@H]1C	T cruzi growth-1 113.4 (no result: IDH1 mut inh) | T cruzi growth-2 101.8 | T cruzi growth-3 inactive | NIH3T3 tox inactive | 3T3 cytotox 2 inactive
O=C(CC1c2ccccc2Oc2ccccc21)NCCOc1ccccc1Cl	none (no result: KDM4C inh, Pf Dd2 growth, T cruzi growth-1)
CO[C@H]1CN(C)C(=O)c2ccc(NC(=O)C3CCC3)cc2OC[C@@H](C)N(CC2CCCCC2)C[C@@H]1C	T cruzi growth-1 inconclusive | T cruzi growth-2 107 | T cruzi growth-3 inactive | NIH3T3 tox inactive | 3T3 cytotox 2 103
C[C@@H]1CCCCO[C@H](CN(C)Cc2ccc(C(F)(F)F)cc2)[C@H](C)CN([C@@H](C)CO)C(=O)c2cc(NS(=O)(=O)c3cccs3)ccc2O1	T cruzi growth-1 113 | T cruzi growth-2 97 | T cruzi growth-3 104 | NIH3T3 tox inactive | 3T3 cytotox 2 103
CCCNC(=O)C[C@@H]1CC[C@@H]2[C@H](COC[C@@H](O)CN2Cc2ccccc2F)O1	T cruzi growth-1 110.6 (no result: IDH1 mut inh) | T cruzi growth-2 inactive | T cruzi growth-3 inactive | NIH3T3 tox inactive | 3T3 cytotox 2 inactive
CCCC#Cc1ccc2c(c1)O[C@H](CN(C)C(=O)c1ccccc1)[C@H](C)CN([C@@H](C)CO)S2(=O)=O	T cruzi growth-1 96 | T cruzi growth-2 102 | T cruzi growth-3 inactive | NIH3T3 tox inactive | 3T3 cytotox 2 26
COc1ccc(S(=O)(=O)N(C)C[C@@H]2Oc3ncc(-c4cccc(C(F)(F)F)c4)cc3C(=O)N([C@H](C)CO)C[C@@H]2C)cc1	T cruzi growth-1 106 | T cruzi growth-2 107 | T cruzi growth-3 inactive | NIH3T3 tox inactive | 3T3 cytotox 2 49
COc1ccc(S(=O)(=O)N2CCCCN3[C@H](CO)[C@@H](c4ccc(-c5cccnc5)cc4)[C@H]3C2)cc1	T cruzi growth-1 113 (no result: IDH1 mut inh) | T cruzi growth-2 inactive | T cruzi growth-3 inactive | NIH3T3 tox inactive | 3T3 cytotox 2 inactive
COc1cccc(-c2ccc([C@H]3[C@H]4CN(C(=O)NC(C)C)CCCCN4[C@H]3CO)cc2)c1	none (no result: IDH1 mut inh)
CSc1cccc(NC(=O)CSc2ncn(-c3ccccc3)n2)c1	none (no result: KDM4C inh, Pf Dd2 growth, T cruzi growth-1)
COc1ccc(-n2c(SCC(=O)c3ccc(Cl)cc3)nnc2-c2ccccc2)cc1	none (no result: KDM4C inh, Pf Dd2 growth, T cruzi growth-1)
Cc1cccc(NC(=O)CSc2nnc(-c3cccnc3)n2-c2ccccc2)c1C	none (no result: KDM4C inh, Pf Dd2 growth, T cruzi growth-1)
C[C@@H]1CN([C@H](C)CO)C(=O)c2cc(NS(=O)(=O)c3ccc(F)cc3)ccc2O[C@@H]1CN(C)Cc1ccc(-c2ccccc2)cc1	none
CC(C)c1nnc(NC(=O)CC(NC(=O)c2ccccc2)c2ccccc2)s1 (stereo unspecified)	none (no result: KDM4C inh, Pf Dd2 growth, T cruzi growth-1)
CN(C)C(=O)c1cccc(-c2ccc3c(c2)[C@H]2[C@H](CCN2C(=O)c2ccccc2F)[C@H](CO)N3)c1	T cruzi growth-1 99.3 (no result: IDH1 mut inh) | T cruzi growth-2 103.4 | T cruzi growth-3 inactive | NIH3T3 tox inactive | 3T3 cytotox 2 inactive
C[C@@H]1CN([C@@H](C)CO)C(=O)c2cc(NC(=O)Nc3ccc(C(F)(F)F)cc3)ccc2O[C@H]1CN(C)Cc1ccc(-c2ccccc2)cc1	T cruzi growth-1 104 | T cruzi growth-2 102 | T cruzi growth-3 inactive | NIH3T3 tox inactive | 3T3 cytotox 2 105

Assay outcomes as filed in PubChem BioAssay.
